Source: PubChem BioAssay
Active and inactive are the calls of the source.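 Rule for the calls, unless noted: active = Her2 level under about 52% in both replicate screens, with viability over 70% of control (limit read from the data); inconclusive = Her2 under the limit in one screen only, or viability under 70%; inactive = Her2 level above the set limit.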

Tests used:
[1] = Her2 expression decrease, cell viability multiplex – SKBR3 breast tumor cells, AlphaScreen, ATP viability, primary screen (AID 461); details: SKBR3 Her2 protein level, 18-24 h, measured here: SKBR3 viability, ATP luminescence, at 10 µM;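 for Her2 level: lower value means less Her2 protein in the cells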;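 for viability: percent of carrier control wells set as 100% viability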
[2] = target: Receptor tyrosine-protein kinase erbB-2 (Homo sapiens) (UniProt P04626); assay: as above; details: 18-24 h, at 10 µM, stronger effect = lower value
[3] = reduced viability of SK-BR-3 breast cancer cells – cell-based, 24 h, human, pilot screen (AID 572;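 active = viability at or below 10% of carrier control in both of two separate runs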;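 note: compound exposure lasted between 18 and 24 h rather than exactly 24 h; 100% = carrier-treated control wells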); details: SK-BR-3 viability, CellTiter-Glo luminescence, at 10 µM, stronger effect = lower value
[4] = HUVEC growth inhibition – cell-based, human, primary screen (AID 575;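 active = viability at or below 30% in both replicate assays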;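 note: 100% = median of untreated cell wells with 0.1% DMSO on each plate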); details: HUVEC proliferation, CellTiter-Glo luminescence, 72 h; at 10 µM; stronger effect = lower value
In short: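 Material: primary human umbilical vein endothelial cells / Schedule: 72 h exposure, 37 °C, 5% CO2, 30 min RT equilibration / Signal: ATP-based CellTiter-Glo luminescent read / Read-out basis: percent of median DMSO-control luminescence / Control set: 32 DMSO-only cell-control wells (high), 32 MePR drug-control wells (low) per plate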

[5] = H69AR cell proliferation blockers – human, duplicate replicates, primary screen (AID 580;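 active = viability at or under a set limit in both replicates, limit being median viability minus 3 SD, cut at about 48% in these data, passing the limit was not always enough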;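 note: 100% = mean luminescence of untreated wells and 0% = no signal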); details: H69AR lung tumor cells viability, ATP luminescence, 72 h; at 10 µM; stronger effect = lower value
[6] = MRP1 drug-resistance reversers in H69AR cells – cell-based, doxorubicin co-treatment, pilot screen (AID 601;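 active = viability loss from added drug above about 55%, and viability with drug at most 40%, in both replicates, limit read from the data, passing the limit was not always enough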); details: CellTiter-Glo, 72 h, at 10 µM; for differential viability (reversal): stronger effect = higher value
[7] = yeast transport mutant growth inhibition pilot in 384-well plates, post-Golgi transport modulator project (AID 636; in the data active = inhibition above about 31%); details: absorbance 615 nm, about 18 h, stronger effect = higher value
[8] = growth suppression of yeast trafficking mutant, preliminary HTS, modulators of trafficking downstream of Golgi apparatus project, 1536-format plate, OD 615 nm (AID 637; in the data active = inhibition above about 30%); details: yeast transport mutant growth, absorbance 615 nm, 18 h; stronger effect = higher value
[9] = H69AR cells + 2 uM doxorubicin, measured here: viability with 2 uM doxorubicin, stronger effect = lower value
[10] = H69AR cells, compound alone cytotoxicity

Sequence of Receptor tyrosine-protein kinase erbB-2 (Homo sapiens) (P04626 whole entry, looked up): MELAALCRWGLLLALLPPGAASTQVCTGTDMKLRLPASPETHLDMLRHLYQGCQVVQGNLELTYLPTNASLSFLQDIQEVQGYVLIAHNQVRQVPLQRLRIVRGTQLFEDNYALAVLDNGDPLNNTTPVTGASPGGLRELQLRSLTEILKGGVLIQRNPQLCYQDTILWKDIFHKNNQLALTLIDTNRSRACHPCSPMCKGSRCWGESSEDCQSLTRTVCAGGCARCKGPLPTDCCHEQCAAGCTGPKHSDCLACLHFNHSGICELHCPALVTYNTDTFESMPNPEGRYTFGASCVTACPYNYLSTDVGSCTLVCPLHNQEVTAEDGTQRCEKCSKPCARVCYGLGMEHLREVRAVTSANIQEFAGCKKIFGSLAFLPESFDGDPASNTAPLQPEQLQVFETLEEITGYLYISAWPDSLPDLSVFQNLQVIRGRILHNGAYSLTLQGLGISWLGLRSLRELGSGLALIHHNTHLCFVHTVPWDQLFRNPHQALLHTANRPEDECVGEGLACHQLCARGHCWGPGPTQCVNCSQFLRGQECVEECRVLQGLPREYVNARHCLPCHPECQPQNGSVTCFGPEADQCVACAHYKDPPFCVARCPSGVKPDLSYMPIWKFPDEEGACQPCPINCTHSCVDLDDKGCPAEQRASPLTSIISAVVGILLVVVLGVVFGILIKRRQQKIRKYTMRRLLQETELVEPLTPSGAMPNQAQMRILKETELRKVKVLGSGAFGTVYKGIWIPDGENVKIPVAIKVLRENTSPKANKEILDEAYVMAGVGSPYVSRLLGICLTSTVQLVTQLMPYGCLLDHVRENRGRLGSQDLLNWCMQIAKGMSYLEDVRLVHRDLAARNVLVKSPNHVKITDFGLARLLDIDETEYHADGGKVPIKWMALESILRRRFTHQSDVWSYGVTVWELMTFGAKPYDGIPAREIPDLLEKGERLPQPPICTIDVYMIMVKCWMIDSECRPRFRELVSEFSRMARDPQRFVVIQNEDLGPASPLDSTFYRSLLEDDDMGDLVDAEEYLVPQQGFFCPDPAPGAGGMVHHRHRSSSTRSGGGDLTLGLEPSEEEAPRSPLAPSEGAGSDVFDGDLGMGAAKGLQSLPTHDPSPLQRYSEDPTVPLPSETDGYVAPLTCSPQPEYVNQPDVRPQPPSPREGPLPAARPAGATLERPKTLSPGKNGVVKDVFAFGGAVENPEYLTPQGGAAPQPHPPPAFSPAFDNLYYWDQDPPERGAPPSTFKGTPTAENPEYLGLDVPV

Row | SMILES | viability [1] [%] | Her2 level [2] | viability [3] | viability [4] | viability [5] | differential viability (reversal) ([6]; H69AR cells + 2 uM doxorubicin) | viability [6, 9] [%] | viability [6, 10] [%] | inhibition [7] | inhibition [8]
1 | COC(=O)c1cc(OC)c(OC)cc1NC(=O)CC1CCCCC1 | 104 | 96.5% (inactive) | 104% (inactive) | 99.3% (inactive) | 103% (inactive) | 9.91% (inactive) | 93.6 | 103 | 0.79% (inactive) | -2.9% (inactive)
2 | Cc1cc(NS(=O)(=O)c2ccc(NC(=O)C(C)N3C(=O)c4ccccc4C3=O)cc2)nc(C)n1 (stereo not given) | 99 | 92% (inactive) | 99% (inactive) | 112% (inactive) | 97.4% (inactive) | 5.72% (inactive) | 91.7 | 97.4 | -2.89% (inactive) | 5.25% (inactive)
3 | CCOC(=O)c1[nH]c(C)c(C(=O)Nc2ccccc2F)c1C | 89.5 | 75.5% (inactive) | 89.5% (inactive) | 61.8% (inactive) | 16.1% (active) | -51% (inactive) | 67.1 | 16.1 | -4.47% (inactive) | 4.13% (inactive)
4 | N#Cc1nc(-c2cccs2)oc1NCc1ccc(Cl)cc1 | 111 | 88.5% (inactive) | 111% (inactive) | 64.9% (inactive) | 73.8% (inactive) | -14.1% (inactive) | 87.9 | 73.8 | -5.66% (inactive) | 0.65% (inactive)
5 | Cn1c(=O)c2c(nc(NCc3ccco3)n2C/C=C/c2ccccc2)n(C)c1=O | 100 | 84.5% (inactive) | 100% (inactive) | 89.3% (inactive) | 101% (inactive) | 5.26% (inactive) | 96.1 | 101 | -1.69% (inactive) | 0.16% (inactive)
6 | COc1ccc(-c2cn3cc(C)ccc3n2)cc1OC | 108 | 88% (inactive) | 108% (inactive) | 91.5% (inactive) | 63.7% (inactive) | 0.63% (inactive) | 63.1 | 63.7 | -5.26% (inactive) | -1.64% (inactive)
7 | COc1ccc(C2(C(=O)Nc3c(C)n(C)n(-c4ccccc4)c3=O)CCCC2)cc1OC | 94 | 91.5% (inactive) | 94% (inactive) | 98.5% (inactive) | 106% (inactive) | 21.9% (inactive) | 84.1 | 106 | -2.4% (inactive) | 1.43% (inactive)
8 | CC1CN(CC(O)COc2ccc(C(C)C)cc2)CC(C)O1 (stereo not given) | 93 | 94.5% (inactive) | 93% (inactive) | 94.9% (inactive) | 76.2% (inactive) | 3.78% (inactive) | 72.4 | 76.2 | 18.6% (inactive) | 6% (inactive)
9 | COc1ccc(N2CCN(C(=O)CSc3ccccc3N)CC2)cc1 | 85.5 | 88% (inactive) | 85.5% (inactive) | 88.2% (inactive) | 94.9% (inactive) | -2.63% (inactive) | 97.5 | 94.9 | 0% (inactive) | -0.55% (inactive)
10 | Cc1ccc(C)c(-n2c(Cc3cc(=O)[nH]c(=O)[nH]3)nnc2SCC(=O)NCc2ccco2)c1 | 131 | 142% (inactive) | 131% (inactive) | 100% (inactive) | 102% (inactive) | 13.3% (inactive) | 89 | 102 | -6% (inactive) | -5% (inactive)
11 | CCn1c(SCC(=O)N2c3ccccc3CCc3ccccc32)nc2c1c(=O)n(C)c(=O)n2C | 87.5 | 107% (inactive) | 87.5% (inactive) | 92.5% (inactive) | 94.3% (inactive) | -1.58% (inactive) | 95.8 | 94.3 | -1.51% (inactive) | -6.98% (inactive)
12 | COc1cccc(N(C(=O)c2ccco2)C(C(=O)NC2CCCC2)c2ccc(N(C)C)cc2)c1 (stereo not given) | 98 | 92.5% (inactive) | 98% (inactive) | 97.5% (inactive) | 91.8% (inactive) | 14.6% (inactive) | 77.2 | 91.8 | -5.45% (inactive) | -2.13% (inactive)
13 | O=C1c2ccccc2C(=O)N1CCCn1nnc(-c2ccc(N3CCOCC3)cc2)n1 | 110 | 90.5% (inactive) | 110% (inactive) | 103% (inactive) | 95.9% (inactive) | 0.795% (inactive) | 95.1 | 95.9 | -4.53% (inactive) | -4.43% (inactive)
14 | CC(C)C(c1nnnn1C1CCCC1)N1CCN(C(=O)c2ccco2)CC1 (stereo not given) | 114 | 96% (inactive) | 114% (inactive) | 82.1% (inactive) | 88.8% (inactive) | 15.8% (inactive) | 72.9 | 88.8 | -1.82% (inactive) | -11.8% (inactive)
15 | CC(=O)c1c(C)[nH]c(C(=O)NCc2cccs2)c1C | 97 | 90% (inactive) | 97% (inactive) | 93.8% (inactive) | 94.9% (inactive) | 11.2% (inactive) | 83.7 | 94.9 | 0.39% (inactive) | -1.45% (inactive)
16 | COc1cccc(-n2nnc3c(=O)n(Cc4cccc(F)c4)cnc32)c1 | 96.5 | 104% (inactive) | 96.5% (inactive) | 91.7% (inactive) | 99.9% (inactive) | 5.36% (inactive) | 94.6 | 99.9 | -2.7% (inactive) | 16.8% (inactive)
17 | COc1ccc(CCN2C(=O)CCC2(C)C(=O)NCc2cccnc2)cc1OC (stereo not given) | 106 | 91% (inactive) | 106% (inactive) | 109% (inactive) | 89.2% (inactive) | 1.2% (inactive) | 88 | 89.2 | -2.86% (inactive) | -2.22% (inactive)
18 | O=C(CSc1nnnn1C1CCCC1)N1CCN(C(=O)c2ccco2)CC1 | 82 | 89.5% (inactive) | 82% (inactive) | 105% (inactive) | 105% (inactive) | 1.94% (inactive) | 103 | 105 | -3.11% (inactive) | 4.59% (inactive)
19 | CCS(=O)(=O)N1CCC(C(=O)NC2CCCCC2)CC1 | 113 | 99% (inactive) | 113% (inactive) | 92.7% (inactive) | 97.4% (inactive) | 11.3% (inactive) | 86.1 | 97.4 | 1.84% (inactive) | 3.28% (inactive)
20 | Cc1ccccc1OCc1nc2ccccc2c(=O)n1/N=C/c1ccco1 | 102 | 100% (inactive) | 102% (inactive) | 71% (inactive) | 104% (inactive) | 8.3% (inactive) | 95.3 | 104 | 0.53% (inactive) | -2.9% (inactive)
21 | Cc1onc(-c2ccccc2)c1C(=O)N1CCOCC1 | 110 | 87% (inactive) | 110% (inactive) | 99.3% (inactive) | 107% (inactive) | 12.6% (inactive) | 94.4 | 107 | -3.42% (inactive) | -2.83% (inactive)
22 | O=c1[nH]c(Nc2ccccc2)cc2ccccc12 | 94.5 | 92% (inactive) | 94.5% (inactive) | 82.2% (inactive) | 101% (inactive) | 3.34% (inactive) | 97.9 | 101 | 2.5% (inactive) | 14.3% (inactive)
23 | O=C(NCc1ccco1)c1c2c(nc3ccccc13)CCC2 | 108 | 80% (inactive) | 108% (inactive) | 82.4% (inactive) | 80.7% (inactive) | 3.16% (inactive) | 77.5 | 80.7 | -6.4% (inactive) | 3.23% (inactive)
24 | COC(=O)/C=c1/s/c(=C(/C#N)C(=O)N2CCOCC2)n(-c2ccccc2)c1=O | 116 | 80.5% (inactive) | 116% (inactive) | 98.8% (inactive) | 88.8% (inactive) | -10.8% (inactive) | 99.6 | 88.8 | -7.4% (inactive) | -3.17% (inactive)
25 | O=C(CSc1nc(O)cc(=O)n1-c1ccccc1)N1CCCCC1 | 100 | 77% (inactive) | 100% (inactive) | 80.8% (inactive) | 98.8% (inactive) | 2.4% (inactive) | 96.4 | 98.8 | -6.44% (inactive) | 3.97% (inactive)
26 | COC(=O)c1[nH]c2ccccc2c1NS(=O)(=O)c1ccc(OC)cc1OC | 88.5 | 82% (inactive) | 88.5% (inactive) | 96.8% (inactive) | 84% (inactive) | -15.4% (inactive) | 99.4 | 84 | -5.26% (inactive) | -3.82% (inactive)
27 | CCC(C)(C(=O)NC1CCCC1)N(Cc1cccs1)C(=O)Cc1cccs1 (stereo not given) | 122 | 93% (inactive) | 122% (inactive) | 103% (inactive) | 96.8% (inactive) | 15.6% (inactive) | 81.3 | 96.8 | -7.53% (inactive) | -0.63% (inactive)
28 | O=C1c2ccccc2C(=O)N1OCc1ccccc1 | 95.5 | 91.5% (inactive) | 95.5% (inactive) | 101% (inactive) | 92.2% (inactive) | -0.76% (inactive) | 92.9 | 92.2 | -6.18% (inactive) | 3.93% (inactive)
